These results are taken from publication PMC6452901 (Nature biomedical engineering, 2019).

The test system of data set [1] is skin allograft (BALB/c donor). As to the kind of experiment: Skin allograft rejection under tacrolimus immunosuppression. It counts as in vivo, C57BL/6 mice. As to conditions: 2 mg/kg I.P.; treated PODs 7, 12 n = 6; untreated POD 7 n = 8. The method in brief: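 Allograft recipients received tacrolimus 2 mg/kg i.p. or saline daily from POD −1 to POD 7, plus doses on PODs 9 and 11. FITC-labelled nanosensors (10 nmol by peptide) were given before transplant (POD −4) and on PODs 7 and 12, followed by 90-min urine collection. Urinary FITC was bead-purified with anti-FITC, converted to percent injected dose, and expressed as fold over pre-transplant; unpaired two-sided t-test.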

The next data set addresses T1, murine Granzyme B (Mus musculus, UniProt P04187).
T1 sequence (P04187 21-247): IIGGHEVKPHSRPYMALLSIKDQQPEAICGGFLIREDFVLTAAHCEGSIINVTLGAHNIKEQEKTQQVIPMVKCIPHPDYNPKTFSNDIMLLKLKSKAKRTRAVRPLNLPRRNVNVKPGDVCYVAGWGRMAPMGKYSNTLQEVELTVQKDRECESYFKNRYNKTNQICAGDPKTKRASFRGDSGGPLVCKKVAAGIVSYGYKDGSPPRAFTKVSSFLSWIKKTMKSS
Put plainly: In vitro protease cleavage assay of nanosensors with recombinant GzmB. It is filed as biochemical. The method in brief: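 Candidate GzmB substrates (6–12-mer, Ile at P4, Asp at P1) were conjugated to iron-oxide nanoparticles. They were incubated with recombinant GzmB in PBS + 1% BSA at 37 °C with fluorescence monitoring. Fluorescence traces were fitted to compare initial cleavage velocities.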

Data set [2] has as its target T2, GzmB (Mus musculus, UniProt P04187).
T2 sequence (P04187 21-247): T1 sequence (P04187 21-247)
Put plainly: In vivo GzmB activity imaging with NIR activatable probe. Details: species or system C57BL/6 mice. To be noted: 10 nmol by peptide, organs excised at 24 hours.

The test system of data set [3] is skin allograft and isograft. It counts as in vivo, C57BL/6 mice. As to conditions: POD 7 (peak), i.v., surface-labeled, mice with both grafts, n = 5.
In data set [4] the target is T2, GzmB. As to the kind of experiment: Tracking of cleaved fragments after in vivo GzmB cleavage. On the set-up: species or system C57BL/6 mice. To be noted: POD 7, VT750-labelled, 10 nmol by peptides, 90 minutes post administration, tissue homogenates.
The next data set in a line: Immunogenicity study. It counts as in vivo, C57BL/6 mice. As to conditions: 10 nmol I.P., with or without complete Freund's adjuvant, total serum IgG, n = 3. The procedure, abridged:
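On day 0, C57BL/6 mice received a single i.p. dose in one of five arms: free GzmB substrate peptide (10 nmol), nanosensors (10 nmol by peptide), nanosensors plus complete Freund's adjuvant, chicken ovalbumin (100 μg) plus CFA, or saline. Serum came from retro-orbital blood, was spun at 3,500 G for 5 min and stored at −80°C. Total IgG was then quantified by immunoassay.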

Data set [5] in a line: Clearance of residual urine fluorescence after a single injection. It is filed as in vivo, mice. To be noted: n = 3.
Data set [6] deals with GzmB activity in skin allograft. As to the kind of experiment: Urinary prediction of acute rejection in skin graft mice. It is filed as in vivo, C57BL/6 mice. To be noted: FITC-labelled, 10 nmol by peptides, urine collected for 90 minutes, n = 6. The procedure, abridged:
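This was a paired design in C57BL/6 recipients of BALB/c tail-skin grafts. FITC-labelled nanosensors (10 nmol by peptide) were dosed at POD −4 and at post-transplant days, and mice voided over plates for 90 min. Urinary FITC was captured on anti-FITC magnetic beads and quantified against a free-FITC ladder. Values were volume-normalised to percent injected dose, scaled to pre-transplant mean and variance; one-way ANOVA with Dunnett post-test.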

The test system of data set [7] is membrane attack complex (MAC). As to the kind of experiment: ELISA of membrane attack complex. On the set-up: species or system human. As to conditions: serum samples, MicroVue CH50 Eq EIA, after 1 hour, n = 3. The procedure, abridged: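 Human control serum was mixed with activity nanosensors, and complement was triggered with heat-aggregated gamma globulin. Fluorescence was read for 1 h, then supernatants were assayed for membrane attack complex by CH50-equivalent EIA, which is proportional to CH50 U. Data are means ± s.e.m., n = 3, compared by one-way ANOVA with Tukey post-test.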
(In general: An ELISA detects its analyte on a solid surface through an enzyme-linked reagent.)

For `C=CC[C@@H]1/C=C(\C)C[C@H](C)C[C@H](OC)[C@H]2O[C@@](O)(C(=O)C(=O)N3CCCC[C@H]3C(=O)O[C@H](/C(C)=C/[C@@H]3CC[C@@H](O)[C@H](OC)C3)[C@H](C)[C@@H](O)CC1=O)[C@H](C)C[C@@H]2OC` [Tacrolimus], the “nanosensor urine signals of treated versus untreated allograft mice” value in data set [1] is listed as “blunted compared to untreated mice”.

Turning to AIEFD|SG, on murine Granzyme B (library of 13 candidate substrates conjugated to IONPs, n = 4), the “initial cleavage velocity by recombinant GzmB” value is reported as “highest initial cleavage velocity”.

Take kGGsIEFDSGGGs{PRA}c [activatable probe]: on GzmB [2], the “probe activation in tissues, allograft versus isograft mice” value was “significantly increased in allograft skin but statistically equivalent in all major organs”.

For (FITC)AIEFDSGc [activity nanosensors], the “signal increase in skin allograft over skin isograft” value in [3] turned out to be 4 fold. Also, the “fluorescence in kidneys, allograft compared to isograft mice” value in the data set with GzmB [4] worked out at 3 fold. For the same molecule, the “activation (fluorescence) in samples that contained recombinant GzmB” value at murine Granzyme B (saline, plasma or serum samples spiked with GzmB, 6 nM by NP, 300 nM by peptide, 37 °C, 60 minutes) is given as “markedly activated”. Further, the “induction of neutralizing antibodies” value in the data set “Immunogenicity study” is listed as “do not induce neutralizing antibodies”. Moreover, in data set [5], the “time to full clearance of residual urinary fluorescence” value is on record as no more than 2 days. Moreover, the “post-graft urine signals from allograft recipients versus pre-graft baseline” value in data set [6] is given as “significantly elevated as early as POD 5”. Also, the “MAC formation (complement activation by a foreign surface)” value in [7] is “no elevation in MAC formation”.
